{"source": "ChEMBL document CHEMBL4316593", "about": "(Eur J Med Chem, 2019)", "key": {"[1]": {"tested_on": "U-87 MG", "test": "Cell cycle arrest in human U87 cells assessed as change in PCNA gene expression at cytotoxic IC50 measured after 48 hrs […] relative to control", "format": "functional, U-87MG ATCC", "how_it_was_run": "(§1)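 U87 expression profiling. Cells incubated 48hrs at 37°C, 5% CO₂ with the IC₅₀ concentration, alongside a cisplatin and an untreated control, in triplicate. RNA was isolated by one common protocol and profiled. DEGs were called with DESeq2 (q < 0.05, fold change > 1.5) and expressed as fold change versus untreated.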"}, "[2]": {"tested_on": "U-87 MG", "test": "Cell cycle arrest in human U87 cells assessed as change in MYC gene expression at cytotoxic IC50 measured after 48 hrs […] relative to control", "format": "functional, U-87MG ATCC", "how_it_was_run": "as §1"}, "[3]": {"tested_on": "U-87 MG", "test": "Cell cycle arrest in human U87 cells assessed as change in SFN gene expression at cytotoxic IC50 measured after 48 hrs […] relative to control", "format": "functional, U-87MG ATCC", "how_it_was_run": "as §1"}, "[4]": {"tested_on": "U-87 MG", "test": "Cell cycle arrest in human U87 cells assessed as change in CDC6 gene expression at cytotoxic IC50 measured after 48 hrs […] relative to control", "format": "functional, U-87MG ATCC", "how_it_was_run": "as §1"}, "[5]": {"tested_on": "U-87 MG", "test": "Induction of DNA damage in human U87 cells assessed as change in PCNA gene expression at cytotoxic IC50 measured after 48 hrs […] relative to control", "format": "functional, U-87MG ATCC", "how_it_was_run": "as §1"}, "[6]": {"tested_on": "U-87 MG", "test": "Induction of DNA damage in human U87 cells assessed as change in E2F7 gene expression at cytotoxic IC50 measured after 48 hrs […] relative to control", "format": "functional, U-87MG ATCC", "how_it_was_run": "as §1"}, "[7]": {"tested_on": "U-87 MG", "test": "Induction of DNA damage in human U87 cells assessed as change in CDK1 gene expression at cytotoxic IC50 measured after 48 hrs […] relative to control", "format": "functional, U-87MG ATCC", "how_it_was_run": "as §1"}, "[8]": {"tested_on": "U-87 MG", "test": "Induction of apoptosis in human U87 cells assessed as change in ITPR2 gene expression at cytotoxic IC50 measured after 48 hrs […] relative to control", "format": "functional, U-87MG ATCC", "how_it_was_run": "(§2)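 U87 cells grown in MEM with 10% FBS at 37°C, 5% CO2. Cells exposed to IC50 of test compound for 48 hrs, alongside untreated and cisplatin controls, each condition in triplicate. RNA isolated and profiled; differential expression called with DESeq2 (q-value < 0.05, fold change > 1.5), fold change versus untreated.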"}, "[9]": {"tested_on": "U-87 MG", "test": "Induction of apoptosis in human U87 cells assessed as change in TUBA4A gene expression at cytotoxic IC50 measured after 48 hrs by […] relative to control", "format": "functional, U-87MG ATCC", "how_it_was_run": "as §2"}, "[10]": {"tested_on": "LN-229", "test": "Induction of oxidative stress in human LN229 cells assessed as increase in redox level at cytotoxic IC50 measured after 5 hrs by H2DCFDA dye based fluorescence assay relative to control", "format": "functional, cell-based", "how_it_was_run": "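Cells grown overnight, exposed to IC50 for 5 hrs at 37°C with negative, positive (H2O2) and blank controls, plus solvent baseline. Pelleted, loaded with 2 µM H2DCFDA for 30 min at 37°C, washed, resuspended in warm medium, 20 min at room temperature. Fluorescence read at ex 485/em 535 nm.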"}, "[11]": {"test": "Inhibition of RTK/PI3K/AKT/mTOR signaling in human U87 cells assessed as down regulation of WDR62 gene expression at cytotoxic IC50 measured after 48 hrs relative to control", "format": "cell-based", "conditions": "U-87MG ATCC", "how_it_was_run": "(§3)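 Cells were exposed for 48hrs at 37°C in humidified 5% CO₂ to the compound at its previously determined IC₅₀, with Cisplatin at its IC₅₀ and an untreated negative control alongside. Each condition was run in triplicate. RNA was isolated from all samples by the same protocol. Genes were called differentially expressed by DESeq2 at q-value < 0.05 and fold change > 1.5.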"}, "[12]": {"test": "Inhibition of RTK/PI3K/AKT/mTOR signaling in human U87 cells assessed as down regulation of SOD2 gene expression at cytotoxic IC50 measured after 48 hrs relative to control", "format": "cell-based", "conditions": "U-87MG ATCC", "how_it_was_run": "as §3"}, "[13]": {"test": "Inhibition of RTK/PI3K/AKT/mTOR signaling in human U87 cells assessed as down regulation of DEF8 gene expression at cytotoxic IC50 measured after 48 hrs relative to control", "format": "cell-based", "conditions": "U-87MG ATCC", "how_it_was_run": "as §2"}, "[14]": {"test": "Inhibition of RTK/PI3K/AKT/mTOR signaling in human U87 cells assessed as down regulation of NFIL3 gene expression at cytotoxic IC50 measured after 48 hrs relative to control", "format": "cell-based", "conditions": "U-87MG ATCC", "how_it_was_run": "as §3"}, "[15]": {"test": "Inhibition of RTK/PI3K/AKT/mTOR signaling in human U87 cells assessed as down regulation of PTGES3 gene expression at cytotoxic IC50 measured after 48 hrs relative to control", "format": "cell-based", "conditions": "U-87MG ATCC", "how_it_was_run": "as §3"}, "[16]": {"test": "Inhibition of RTK/PI3K/AKT/mTOR signaling in human U87 cells assessed as up regulation of NFATC4 gene expression at cytotoxic IC50 measured after 48 hrs relative to control", "format": "cell-based", "conditions": "U-87MG ATCC", "how_it_was_run": "as §3"}, "[17]": {"test": "Inhibition of RTK/PI3K/AKT/mTOR signaling in human U87 cells assessed as up regulation of UPK1A-AS1 gene expression at cytotoxic IC50 measured after 48 hrs relative to control", "format": "cell-based", "conditions": "U-87MG ATCC"}, "[18]": {"test": "Inhibition of RTK/PI3K/AKT/mTOR signaling in human U87 cells assessed as up regulation of FAM131C gene expression at cytotoxic IC50 measured after 48 hrs relative to control", "format": "cell-based", "conditions": "U-87MG ATCC", "how_it_was_run": "as §3"}, "[19]": {"test": "Inhibition of RTK/PI3K/AKT/mTOR signaling in human U87 cells assessed as up regulation of COX19, cytochrome c oxidase assembly factor gene expression at cytotoxic IC50 measured after 48 hrs relative to control", "format": "cell-based", "conditions": "U-87MG ATCC", "how_it_was_run": "as §3"}, "[20]": {"test": "Inhibition of RTK/PI3K/AKT/mTOR signaling in human U87 cells assessed as up regulation of USH1 protein network component harmonin gene expression at cytotoxic IC50 measured after 48 hrs relative to control", "format": "cell-based", "conditions": "U-87MG ATCC"}, "[21]": {"test": "Inhibition of RTK/PI3K/AKT/mTOR signaling in human U87 cells assessed as up regulation of keratinocyte associated protein 3 gene expression at cytotoxic IC50 measured after 48 hrs relative to control", "format": "cell-based"}, "[22]": {"test": "Inhibition of RTK/PI3K/AKT/mTOR signaling in human U87 cells assessed as up regulation of proline-serine-threonine phosphatase interacting protein 2 gene expression at cytotoxic IC50 measured after 48 hrs relative to control", "format": "cell-based", "conditions": "U-87MG ATCC"}, "[23]": {"test": "Inhibition of RTK/PI3K/AKT/mTOR signaling in human U87 cells assessed as up regulation of melanoma inhibitory activity 2 gene expression at cytotoxic IC50 measured after 48 hrs relative to control", "format": "cell-based", "conditions": "U-87MG ATCC"}, "[24]": {"test": "Inhibition of RTK/PI3K/AKT/mTOR signaling in human U87 cells assessed as up regulation of phosphofructokinase, platelet gene expression at cytotoxic IC50 measured after 48 hrs relative to control", "format": "cell-based"}, "[25]": {"test": "Inhibition of RTK/PI3K/AKT/mTOR signaling in human U87 cells assessed as up regulation of ADP ribosylation factor like GTPase 6 interacting protein 5 gene expression at cytotoxic IC50 measured after 48 hrs relative to control", "format": "cell-based", "conditions": "U-87MG ATCC", "how_it_was_run": "as §3"}, "[26]": {"test": "Inhibition of RTK/PI3K/AKT/mTOR signaling in human U87 cells assessed as up regulation of AHNAK2 gene expression at cytotoxic IC50 measured after 48 hrs relative to control", "format": "cell-based", "conditions": "U-87MG ATCC", "how_it_was_run": "as §3"}, "[27]": {"test": "Inhibition of RTK/PI3K/AKT/mTOR signaling in human U87 cells assessed as up regulation of NARS gene expression at cytotoxic IC50 measured after 48 hrs relative to control", "format": "cell-based", "conditions": "U-87MG ATCC", "how_it_was_run": "as §3"}}, "note": "Activity calls are given as the source filed them. The rule behind the calls is not given here.", "data": [{"smiles": "CC(=O)C(=NNc1ccccc1C#N)C(C)=O", "values": [{"measurement": "fold change (FC)", "setting": "[1]", "value": 1.668}, {"measurement": "fold change (FC)", "setting": "[2]", "value": -1.478}, {"measurement": "fold change (FC)", "setting": "[3]", "value": 1.949}, {"measurement": "fold change (FC)", "setting": "[4]", "value": 1.009}, {"measurement": "fold change (FC)", "setting": "[5]", "value": 1.668}, {"measurement": "fold change (FC)", "setting": "[6]", "value": 2.057}, {"measurement": "fold change (FC)", "setting": "[7]", "value": 1.569}, {"measurement": "log2FC", "setting": "[8]", "value": -3.745}, {"measurement": "log2FC", "setting": "[9]", "value": 1.583}, {"measurement": "Activity", "setting": "[10]", "value": "inactive"}, {"measurement": "log2FC", "setting": "[11]", "value": -1.86}, {"measurement": "log2FC", "setting": "[12]", "value": -0.617}, {"measurement": "log2FC", "setting": "[13]", "value": -0.591}, {"measurement": "log2FC", "setting": "[14]", "value": -0.44}, {"measurement": "log2FC", "setting": "[15]", "value": -0.422}, {"measurement": "log2FC", "setting": "[16]", "value": 2.89}, {"measurement": "log2FC", "setting": "[17]", "value": 2.69}, {"measurement": "log2FC", "setting": "[18]", "value": 2.04}, {"measurement": "log2FC", "setting": "[19]", "value": 1.33}, {"measurement": "log2FC", "setting": "[20]", "value": 1.03}, {"measurement": "log2FC", "setting": "[21]", "value": 1.03}, {"measurement": "log2FC", "setting": "[22]", "value": 0.785}, {"measurement": "log2FC", "setting": "[23]", "value": 0.695}, {"measurement": "log2FC", "setting": "[24]", "value": 0.662}, {"measurement": "log2FC", "setting": "[25]", "value": 0.661}, {"measurement": "log2FC", "setting": "[26]", "value": 0.621}, {"measurement": "log2FC", "setting": "[27]", "value": 0.53}]}]}
